Assay [1] concerns the target T1, Alpha-1D adrenergic receptor (Rattus norvegicus) (UniProt P23944).
T1 sequence (whole entry): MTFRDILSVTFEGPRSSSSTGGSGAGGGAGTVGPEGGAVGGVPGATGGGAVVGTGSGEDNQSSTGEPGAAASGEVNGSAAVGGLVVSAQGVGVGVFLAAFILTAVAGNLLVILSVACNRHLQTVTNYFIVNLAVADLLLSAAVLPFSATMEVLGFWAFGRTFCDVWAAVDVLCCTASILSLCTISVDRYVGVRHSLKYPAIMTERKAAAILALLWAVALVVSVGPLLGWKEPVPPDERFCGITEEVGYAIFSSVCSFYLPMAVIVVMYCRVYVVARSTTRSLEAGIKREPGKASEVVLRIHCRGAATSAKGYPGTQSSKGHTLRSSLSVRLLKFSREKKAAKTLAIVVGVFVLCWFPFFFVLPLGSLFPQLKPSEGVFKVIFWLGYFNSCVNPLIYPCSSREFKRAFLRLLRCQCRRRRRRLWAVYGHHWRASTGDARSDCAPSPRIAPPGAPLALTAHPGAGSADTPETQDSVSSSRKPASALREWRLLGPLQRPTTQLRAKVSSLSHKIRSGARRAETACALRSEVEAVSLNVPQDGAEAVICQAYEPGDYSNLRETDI
As to the kind of experiment: Potency against alpha-1D adrenergic receptor is determined by phenylephrine-induced contractions in rat. It counts as functional. In outline:
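Isolated rat aorta contracted with phenylephrine, with cumulative concentration–response curves run with and without antagonist. KB = antagonist concentration/(dose ratio − 1) by Schild, where dose ratio is the phenylephrine EC50 with antagonist over EC50 without. Means with 95% confidence limits, N = 4–6 experiments.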

Assay [2] addresses T2, Alpha-1A adrenergic receptor (Homo sapiens, UniProt P35348).
T2 sequence (P35348 whole entry): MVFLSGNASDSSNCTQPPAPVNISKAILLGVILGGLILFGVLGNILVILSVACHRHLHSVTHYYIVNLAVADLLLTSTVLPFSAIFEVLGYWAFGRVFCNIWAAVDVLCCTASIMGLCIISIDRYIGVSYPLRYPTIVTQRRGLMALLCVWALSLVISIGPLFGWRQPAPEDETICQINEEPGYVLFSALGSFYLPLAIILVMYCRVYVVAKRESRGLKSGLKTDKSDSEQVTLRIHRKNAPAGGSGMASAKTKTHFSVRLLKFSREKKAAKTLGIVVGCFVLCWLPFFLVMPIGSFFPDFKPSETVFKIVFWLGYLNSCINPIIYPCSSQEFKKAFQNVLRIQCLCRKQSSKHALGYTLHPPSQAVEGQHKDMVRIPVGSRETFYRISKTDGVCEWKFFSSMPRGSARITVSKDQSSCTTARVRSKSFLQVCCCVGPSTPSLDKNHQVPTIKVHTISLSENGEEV
Description: Binding affinity towards alpha-1A adrenergic receptor expressed in human embryonic kidney (HEK293) cells. In kind it is cell-based.

Assay [3] deals with T3, Alpha-2A adrenergic receptor (Homo sapiens, UniProt P08913).
T3 sequence (P08913 whole entry): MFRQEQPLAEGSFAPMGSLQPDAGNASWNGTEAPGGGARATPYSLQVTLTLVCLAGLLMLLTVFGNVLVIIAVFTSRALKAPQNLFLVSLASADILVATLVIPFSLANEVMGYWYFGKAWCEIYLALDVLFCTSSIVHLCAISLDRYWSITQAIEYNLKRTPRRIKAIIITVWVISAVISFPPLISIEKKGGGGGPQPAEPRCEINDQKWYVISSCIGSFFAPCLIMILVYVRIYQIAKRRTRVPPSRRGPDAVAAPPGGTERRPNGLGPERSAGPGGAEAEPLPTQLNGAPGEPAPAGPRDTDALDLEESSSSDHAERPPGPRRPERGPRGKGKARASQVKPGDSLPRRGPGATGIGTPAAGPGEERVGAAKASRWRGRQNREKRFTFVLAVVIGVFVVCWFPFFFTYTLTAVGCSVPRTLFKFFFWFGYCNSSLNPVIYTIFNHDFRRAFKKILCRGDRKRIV
Description: (§1) Binding affinity towards human alpha-2A adrenergic receptor expressed in Chinese Hamster ovary (CHO) cells. It counts as functional, cell-based.

Assay [4] addresses T4, Alpha-2C adrenergic receptor (Homo sapiens, UniProt P18825).
T4 sequence (P18825 whole entry): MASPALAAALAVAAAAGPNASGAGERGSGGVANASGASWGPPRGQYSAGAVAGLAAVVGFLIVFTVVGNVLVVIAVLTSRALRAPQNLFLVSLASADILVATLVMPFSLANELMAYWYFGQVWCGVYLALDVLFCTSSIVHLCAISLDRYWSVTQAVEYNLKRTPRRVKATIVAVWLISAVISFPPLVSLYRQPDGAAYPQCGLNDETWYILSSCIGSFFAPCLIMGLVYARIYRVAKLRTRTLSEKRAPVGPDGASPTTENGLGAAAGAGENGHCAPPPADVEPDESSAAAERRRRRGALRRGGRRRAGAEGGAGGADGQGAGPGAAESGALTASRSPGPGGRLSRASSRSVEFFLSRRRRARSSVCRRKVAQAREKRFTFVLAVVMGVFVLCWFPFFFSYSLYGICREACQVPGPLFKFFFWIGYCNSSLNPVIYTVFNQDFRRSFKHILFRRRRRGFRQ
Description: Binding affinity towards human alpha-2C adrenergic receptor expressed in Chinese Hamster ovary (CHO) cells. It counts as cell-based.

Assay [5] has as its target T5, Alpha-1D adrenergic receptor (Homo sapiens, UniProt P25100).
T5 sequence (P25100 whole entry): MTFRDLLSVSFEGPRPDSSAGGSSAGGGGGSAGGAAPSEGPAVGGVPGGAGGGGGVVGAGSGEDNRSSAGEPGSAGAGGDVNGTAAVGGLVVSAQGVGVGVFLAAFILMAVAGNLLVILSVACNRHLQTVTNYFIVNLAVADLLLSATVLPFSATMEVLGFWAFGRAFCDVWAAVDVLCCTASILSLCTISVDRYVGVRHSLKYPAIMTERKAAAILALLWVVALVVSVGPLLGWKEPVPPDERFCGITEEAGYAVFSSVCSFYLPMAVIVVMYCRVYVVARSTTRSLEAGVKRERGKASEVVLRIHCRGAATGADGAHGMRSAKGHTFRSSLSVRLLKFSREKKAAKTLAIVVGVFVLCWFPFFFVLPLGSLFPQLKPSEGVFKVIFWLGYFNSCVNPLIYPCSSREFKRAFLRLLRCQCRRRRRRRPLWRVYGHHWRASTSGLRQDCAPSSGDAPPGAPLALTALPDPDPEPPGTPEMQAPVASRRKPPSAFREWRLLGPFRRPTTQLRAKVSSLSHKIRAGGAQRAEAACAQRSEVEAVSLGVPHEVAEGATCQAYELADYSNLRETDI
As to the kind of experiment: Binding affinity towards human alpha-1D adrenergic receptor expressed in human embryonic kidney (HEK293) cells.

The target of assay [6] is T6, Alpha-1B adrenergic receptor (Homo sapiens, UniProt P35368).
T6 sequence (P35368 whole entry): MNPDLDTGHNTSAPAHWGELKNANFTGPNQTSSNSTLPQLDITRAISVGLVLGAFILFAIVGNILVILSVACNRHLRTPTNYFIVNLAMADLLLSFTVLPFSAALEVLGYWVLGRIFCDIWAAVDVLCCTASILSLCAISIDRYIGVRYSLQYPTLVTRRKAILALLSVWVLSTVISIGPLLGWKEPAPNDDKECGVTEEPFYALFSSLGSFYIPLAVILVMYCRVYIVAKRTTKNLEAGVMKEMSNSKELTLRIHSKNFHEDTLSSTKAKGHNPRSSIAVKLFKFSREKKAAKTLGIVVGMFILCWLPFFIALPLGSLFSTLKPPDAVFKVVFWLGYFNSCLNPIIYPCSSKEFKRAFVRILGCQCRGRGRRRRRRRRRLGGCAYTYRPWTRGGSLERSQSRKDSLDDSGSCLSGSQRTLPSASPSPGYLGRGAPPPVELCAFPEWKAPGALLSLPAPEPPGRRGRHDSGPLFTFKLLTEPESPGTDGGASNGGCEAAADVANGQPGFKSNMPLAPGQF
As to the kind of experiment: Binding affinity towards human alpha-1B adrenergic receptor expressed in human embryonic kidney (HEK293) cells.

The target in assay [7] is T7, Alpha-2B adrenergic receptor (Homo sapiens, UniProt P18089).
T7 sequence (P18089 whole entry): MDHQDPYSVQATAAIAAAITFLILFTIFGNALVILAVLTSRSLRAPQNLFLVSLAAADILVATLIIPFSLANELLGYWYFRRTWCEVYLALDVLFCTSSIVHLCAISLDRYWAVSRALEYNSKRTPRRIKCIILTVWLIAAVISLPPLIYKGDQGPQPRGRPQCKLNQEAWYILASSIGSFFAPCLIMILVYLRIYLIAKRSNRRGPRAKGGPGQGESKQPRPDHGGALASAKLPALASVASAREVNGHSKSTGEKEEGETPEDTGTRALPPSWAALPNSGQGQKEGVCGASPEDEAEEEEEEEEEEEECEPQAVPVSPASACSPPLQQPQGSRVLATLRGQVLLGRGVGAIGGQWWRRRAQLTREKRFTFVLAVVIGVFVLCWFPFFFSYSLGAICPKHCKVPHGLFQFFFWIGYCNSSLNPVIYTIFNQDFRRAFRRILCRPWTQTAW
Description: Binding affinity towards human alpha-2B adrenergic receptor expressed in Chinese Hamster ovary (CHO) cells. In kind it is cell-based.

Assay [8] concerns the target T3, Alpha-2A adrenergic receptor. Described as §1. It counts as cell-based.

pKi: −log10 of the molar value.

For 4 molecules, Kb and Ki results are on record in ChEMBL document CHEMBL1143453 (Bioorg Med Chem Lett, 2005).

`COc1cccc(N(NC2=NCCO2)c2ccc(C)cc2)c1` had a Kb in assay [1] of over 30000 nM. In addition, the pKi is 5.24 in assay [2] and 4.61 in assay [3].
Regarding `Cc1ccc(N(NC2=NCCN2)c2cccc(O)c2)cc1`, the pKi in assay [4] was 7.89; in assay [5], 7.30; in assay [6] it was 6.07; in assay [2], 7.57; in assay [7] it was 7.74; in assay [8], 7.62. The molecule also gave a Kb in assay [1] of 2.9 nM.
In assay [1], `Cc1ccc(N(NC2=NCCO2)c2cccc(O)c2)cc1` displayed a Kb of 13000 nM. The results for the negative logarithm of the Ki (pKi) in assay [2] and in assay [8] were 5.25 and 4.73, respectively.
With `COc1cccc(N(NC2=NCCN2)c2ccc(C)cc2)c1`, the pKi was 8.42 in assay [4]; 7.76 in assay [5]; 6.99 in assay [6]; 7.70 in assay [2]; 8.14 in assay [7]; 8.20 in assay [8]. Moreover, the Kb in assay [1] was determined as 7.4 nM.

As a reminder, the pKi is −log10 of the Ki, conventionally taken in molar units. A low value points to a high Ki.
